Compounds with a hit are over-represented: about 1.7% of the library has one in this group of screens.
PfG6PD inh – PfG6PD enzyme inhibitors, primary screen, biochemical, fluorescence intensity, uHTS | glucose-6-phosphate dehydrogenase-6-phosphogluconolactonase (Plasmodium falciparum 3D7) | PfGluPho enzyme, NADPH resazurin-diaphorase fluorescence | inhibition, % at 20 µM | 350,000 compounds, 0.78% hits | AID 504690, 2011;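 active means inhibition reaching at least a set limit at 20 µM in the primary screen, cut at about 59% in these data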;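 further: 0% = DMSO wells with substrate and 100% = DMSO wells lacking glucose-6-phosphate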
B2AR ag – beta2AR agonists driving receptor internalization, primary screen, cell-based, FAP fluorogen, flow cytometry | 340,000 compounds, 0.43% hits | Am2.2-beta2AR cells | response, % (test concentration not listed) | Beta-2 adrenergic receptor (Homo sapiens), P07550;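 active means response above a set limit, near 3 SD of response in nonfluorescent compounds, cut at about 42% in these data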
Target sequence (P07550 whole entry, looked up): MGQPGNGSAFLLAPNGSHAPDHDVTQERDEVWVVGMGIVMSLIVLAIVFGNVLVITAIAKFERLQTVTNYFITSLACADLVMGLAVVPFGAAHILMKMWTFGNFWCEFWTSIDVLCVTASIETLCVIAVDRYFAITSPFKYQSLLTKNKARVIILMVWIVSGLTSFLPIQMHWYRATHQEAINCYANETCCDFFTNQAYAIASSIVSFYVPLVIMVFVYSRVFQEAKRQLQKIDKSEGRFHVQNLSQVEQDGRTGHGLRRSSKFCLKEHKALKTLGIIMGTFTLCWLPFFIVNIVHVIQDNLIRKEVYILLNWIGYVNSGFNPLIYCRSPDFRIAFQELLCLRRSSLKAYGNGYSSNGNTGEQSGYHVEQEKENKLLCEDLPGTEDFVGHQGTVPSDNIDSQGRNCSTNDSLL
CXCR6 inh – CXCR6 receptor inhibitors, primary screen, cell-based, beta-arrestin, luminescence, CHO-K1 PathHunter, 1536-well; C-X-C chemokine receptor type 6 (Homo sapiens), O00574; 360,000 compounds, 0.36% hits; inhibition, % at 20 µM; in the data active means inhibition above about 34%, passing the limit was not always enough;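 further: antagonist mode with CXCL16 agonist at 10 nM final; 0% = 10 nM CXCL16 with DMSO and 100% = unstimulated wells without agonist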
Target sequence (O00574 whole entry, looked up): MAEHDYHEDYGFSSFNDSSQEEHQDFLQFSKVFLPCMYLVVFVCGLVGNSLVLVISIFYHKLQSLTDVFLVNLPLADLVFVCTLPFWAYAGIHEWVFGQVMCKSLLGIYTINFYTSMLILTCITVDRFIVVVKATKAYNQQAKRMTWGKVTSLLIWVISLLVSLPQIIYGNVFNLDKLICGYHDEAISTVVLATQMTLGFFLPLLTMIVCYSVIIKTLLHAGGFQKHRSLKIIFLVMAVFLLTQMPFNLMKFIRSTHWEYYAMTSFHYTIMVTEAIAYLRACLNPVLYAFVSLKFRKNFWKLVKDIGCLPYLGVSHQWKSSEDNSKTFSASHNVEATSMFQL
APJ antag – antagonists of human apelin receptor APJ, primary screen, CHO-K1 cells, beta-arrestin complementation, luminescence; 330,000 compounds, 0.32% hits; AID 2521, 2010; inhibition, % at 20 µM;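 active means inhibition above about 40% at 20 µM, limit read from the data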;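 further: cells challenged with 10 nM apelin-13 agonist together with compound; plate controls were apelin-13 plus DMSO wells for no effect and DMSO wells lacking apelin-13 for full effect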
APJ agonist – agonists of human apelin receptor APJ, primary screen, CHO-K1 cells, PathHunter beta-arrestin, luminescence; 0% DMSO wells, 100% apelin; activation, % at 20 µM; 330,000 compounds, 0.11% hits; AID 2520, 2010;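 active means activation more than six SD over the plate average, tested at 20 µM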;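 further: 0% = DMSO alone and 100% = apelin-13 at 10 nM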
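assay system = CHO-K1 APJ beta-arrestin complementation cell line | input = cell density 1000 per well | dosing = compound 20 µM once, DMSO 1% | timing = compound 90 min 25 °C, reagent 1 h | measured by = luminescence from split beta-galactosidase complementation, Galacton Star/Emerald II substrate | read-out basis = APJ agonist activity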
CCR6 antag – CCR6 receptor antagonists, primary screen, cell-based, CHO-K1, luminescence, beta-arrestin, uHTS; 340,000 compounds, 0.49% hits; inhibition, % at 20 µM; C-C chemokine receptor type 6 (Homo sapiens), P51684; AID 493098, 2011; CHO-K1 CCR6 PathHunter beta-arrestin, CCL20-stimulated;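 active means compounds whose inhibition of the agonist-driven luminescence signal at 20 µM reaches about 50%, limit read from the data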;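 further: cells stimulated with CCL20 at 14 nM final; plate controls were DMSO with CCL20 for no effect and DMSO without agonist for full effect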
APJ antag confirm – APJ antagonists blocking beta-arrestin recruitment, confirmation, cell-based, luminescence, single concentration, uHTS hits; AID 2766, 2010; 950 compounds, 66% hits; shares compounds with APJ antag; inhibition, % at 20 µM; antagonist mode; in the data active means inhibition above about 50%
Beta2AR ag CP1 – beta2AR agonists via receptor internalization, confirmation, cell-based, FAP fluorogen, flow cytometry, single point, cherry pick 1 | shares compounds with B2AR ag | Am2.2-beta2AR cells, FAP surface receptor; hits give low values | percent response (surface receptor), % at 10 µM | 1,100 compounds, 25% hits | AID 540358, 2011;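 active means surface receptor percent response at or below 58%, roughly 3 SD from nonfluorescent compounds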
FAP fluor counter – fluorescence artifact in beta-2AR agonist FAP counterscreen; 1,100 tested, under 10 active; shares compounds with B2AR ag; calls only at 10 µM; Am2.2 cells, FAP fluorogen flow cytometry; hits give low values;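 active means percent response below a set limit in fluorescence channel 1 and below 50% in channel 8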
PfGluPho conf – PfG6PD inhibitors, hit retest, confirmation, biochemical, fluorescence intensity, single concentration. shares compounds with PfG6PD inh. recombinant PfGluPho, NADPH-diaphorase-resazurin fluorescence. inhibition, % at 20 µM. 2,400 compounds, 34% hits;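 active means inhibition of at least 50% at 20 µM in any single replicate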;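 further: 0% = DMSO with substrate and 100% = DMSO lacking glucose-6-phosphate substrate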
Diaphorase 10uM – diaphorase inhibitors and chemical oxidizers, confirmation, counter-screen for P. falciparum G6PD inhibitor project, biochemical, fluorescence intensity, 10 µM NADPH. diaphorase-coupled resazurin reduction, NADPH 10 uM. 820 compounds, 39% hits. AID 504862, 2011. inhibition, % at 20 µM. shares compounds with PfG6PD inh;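 active means average inhibition reaching 50% or more with the compound at 20 µM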;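 further: resorufin red fluorescence formed as diaphorase reduces resazurin using NADPH; 0% = DMSO with enzyme and 100% = DMSO without enzyme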
Diaphorase 30uM – diaphorase inhibitors and chemical oxidizers, confirmation, counter-screen for P. falciparum G6PD inhibitor project, biochemical, fluorescence intensity, 30 µM NADPH | inhibition, % at 20 µM | 820 compounds, 29% hits | Diaphorase/resazurin coupled assay, resorufin fluorescence | shares compounds with PfG6PD inh;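 active means inhibition averaging 50% or more, tested at 20 µM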;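 further: 0% = DMSO with enzyme and 100% = DMSO wells lacking diaphorase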
CXCR6 antag conf – CXCR6 receptor antagonists, confirmation, cell-based, single concentration, beta-arrestin, luminescence. AID 602409, 2012. inhibition, % at 20 µM. CHO-K1 CXCR6 PathHunter beta-arrestin. shares compounds with CXCR6 inh. 700 compounds, 65% hits;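 active means mean inhibition over four retests above 40%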;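 further: receptor stimulated with 10 nM CXCL16 agonist; beta-galactosidase fragment complementation upon beta-arrestin recruitment to receptor; plate controls were CXCL16 plus DMSO for no effect and DMSO without CXCL16 for full effect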
Numbers without * were called inactive; i = inactive; · = not tested or not shown.

SMILES	PfG6PD inh	B2AR ag	CXCR6 inh	APJ antag	APJ agonist	CCR6 antag	APJ antag confirm	others
Cc1ccc(C(=O)N2CCN(c3ccc(NC(=O)c4ccc(Br)o4)cc3)CC2)cc1	6.3	11.6	-9.2	10.5	-0.3	4.3	·	Beta2AR ag CP1=119.8;FAP fluor counter=i
CCOC(=O)c1c(C2COc3ccccc3O2)csc1NC(=O)c1ccco1 (stereo unspecified)	84.1*	-8.8	8.2	42.7*	-9.0	10.1	77.1*	PfGluPho conf=54.2*;Diaphorase 10uM=-26.4;Diaphorase 30uM=-16.0
Cc1ccc(/C=N/NC(=S)N2CCOCC2)cc1	25.4	11.9	49.6*	51.1*	-6.3	76.2*	64.7*	CXCR6 antag conf=73.9*
COC(=O)c1ccc2c(c1)C(C)(C)C(/C=C/c1ccccc1O)=[N+]2C	14.3	62.0*	67.9*	62.9*	1.2	89.5*	124.2*	CXCR6 antag conf=93.0*
Cc1ccc(C(C[N+](=O)[O-])Sc2ccc(N)cc2)cc1 (stereo unspecified)	54.8	70.4*	53.1*	46.4*	0.5	51.7*	73.8*	Beta2AR ag CP1=102.1;FAP fluor counter=i
Cc1ccc(NC(=O)c2sccc2C)cc1S(=O)(=O)N(C)C	10.5	38.5	-1.5	12.9	-3.1	3.5	·
Cc1ccc(-n2nc(C)c(/C=N/NC(=O)c3cccnc3)c2Cl)cc1	5.1	-1.3	-27.1	3.0	-1.6	-4.0	·
COc1cc2c(=O)n(Cc3ccccc3)c(=O)n(CC(=O)NCC3CCCO3)c2cc1OC (stereo unspecified)	-3.6	-7.4	-4.5	40.2*	-1.5	3.0	6.9
CCOC(=O)c1cnc(-n2nc(C)cc2C)nc1NC	-3.3	-8.1	-1.4	-4.3	-4.8	5.8	·	Beta2AR ag CP1=105.3;FAP fluor counter=i
CCC1CCCCN1S(=O)(=O)c1ccc(NC(=O)c2nc(S(C)(=O)=O)ncc2Cl)cc1 (stereo unspecified)	25.0	32.2	88.2*	59.6*	-7.5	98.0*	91.5*	CXCR6 antag conf=81.8*
COc1ccc(CNC(=O)C(c2ccco2)N(C(=O)c2snc(C(N)=O)c2N)c2ccccc2OC)cc1 (stereo unspecified)	9.4	2.7	3.7	2.2	-2.7	6.1	·
CCN(CC(=O)Nc1c(F)cccc1F)C(=O)CCC(=O)c1ccc(C)cc1	-0.4	1.4	-11.8	-5.9	0.3	17.0	·
OC(CNCCc1ccccc1)c1ccccc1 (stereo unspecified)	-5.5	7.2	9.9	16.9	-0.5	12.7	·	Beta2AR ag CP1=105.4;FAP fluor counter=i
COc1ccc2c(c1)[nH]c1c(=O)n(/N=C/c3ccc(OC)c(COc4ccccn4)c3)cnc12	11.5	20.6	-3.6	-11.1	-0.8	-22.5	·
Cc1cc(C)c2nc3sc(C(=O)N4CCOCC4)c(N)c3cc2c1	65.3*	33.6	1.9	43.6*	-9.7	10.4	30.1	PfGluPho conf=24.0
N/C(=N\OC(=O)c1ccc(F)cc1)c1cccc([N+](=O)[O-])c1	14.8	-6.5	-10.6	-40.4	7.5	-3.3	·
CCc1ccc2c(c1)C1(NN=C(c3cccc4ccccc34)S1)C(=O)N2 (stereo unspecified)	·	-0.8	25.6	42.0*	-8.4	·	39.2
COc1ccc(-c2cc(C(F)(F)F)nc(S(=O)(=O)CCC(=O)N3CCOCC3)n2)cc1	-5.6	24.7	3.8	32.4	-3.1	7.6	·	Beta2AR ag CP1=89.4;FAP fluor counter=i
S=C(N/N=C/c1ccc(Cl)cc1)N1CCOCC1	35.2	-2.0	39.0	40.9*	-7.5	55.1*	59.8*
CCS(=O)(=O)c1ncc(Cl)c(C(=O)Nc2ccc(S(=O)(=O)N3CCCC(C)C3)cc2)n1 (stereo unspecified)	36.3	46.7*	87.2*	77.7*	-7.7	94.0*	104.2*	Beta2AR ag CP1=69.0;FAP fluor counter=i;CXCR6 antag conf=77.9*
CCOC(=O)c1c(-c2ccc(C)o2)csc1NC(=S)NC(=O)N(C)C	-5.0	3.2	44.4*	45.5*	-4.8	·	42.4	CXCR6 antag conf=62.1*
Cc1ccc(S(=O)(=O)Nc2cccc3cccnc23)cc1	24.0	44.9*	70.0*	75.8*	-16.6	85.6*	95.8*	Beta2AR ag CP1=87.4;FAP fluor counter=i
O=[N+]([O-])c1cccc(OCCN2CCC(Cc3ccccc3)CC2)c1	-2.1	5.4	-1.4	-9.2	-1.4	1.3	·
CS(=O)(=O)c1cccc(C(=O)Nc2cccc(S(=O)(=O)N3CCCC3)c2)c1	14.2	1.6	-3.6	4.6	-5.2	-9.1	·
CCCCN(Cc1cc2ccccc2[nH]c1=O)S(=O)(=O)c1ccc(C)cc1	27.2	-15.4	-16.9	-44.8	-4.0	9.2	·
COc1ccc2nc(NC(=S)N(C)C)sc2c1	70.3*	8.7	35.3	51.0*	-8.6	45.1	44.3	PfGluPho conf=12.6
COc1cc(/C=C2\SC(c3ccc(C)cc3)=NC2=O)ccc1O	64.0*	3.9	57.2*	57.6*	-11.9	75.0*	102.4*	PfGluPho conf=53.8*;Diaphorase 10uM=1.7;Diaphorase 30uM=-3.7
CC(C)(C)C(=O)Cn1c(=N)n(Cc2ccccc2)c2ccccc21	-0.9	-1.8	6.1	15.4	-3.9	16.1	·
CCC1CCCCN1S(=O)(=O)c1ccc(NC(=O)c2ccncc2)cc1 (stereo unspecified)	3.0	0.8	-25.9	-19.8	6.7	7.8	·

High-throughput results as filed in PubChem BioAssay.
